# Calls of active or inactive are those of the source. The rule behind the calls is not given here. Where a SMILES comes first, the peptide text is derived from it. [ ]: non-standard residue; d: D form. Gly(oct-7-en-1-yl) = C=CCCCCCC[C@H](N)C(=O)O; Ala(5-hexenyl) = C=CCCCCC[C@H](N)C(=O)O; dNle(6-vinyl) = C=CCCCC[C@@H](N)C(=O)O; Gly(octyl) = CCCCCCCC[C@H](N)C(=O)O
# Assays:
# [1] = Plasma concentration in C57/BL6 mouse at 60 mg/kg, sc after 3 hrs; type: ADME, organism-based, C57Bl/6; set-up: dose 60 mg/kg, route subcutaneous
# In short: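 Male C57Bl/6 mice were dosed subcutaneously with peptide in 50 mM mannitol/PBS. Serum was taken by cardiac puncture, and peptide was measured by LC–MS/MS after acetonitrile protein precipitation.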
# [2] = target: Phospholipid-transporting ATPase ABCA1 (Mus musculus, UniProt P41233); test: Induction of ABCA1-mediated [3H]cholesterol efflux in mouse RAW 264.7 macrophages after 24 hrs
# Phospholipid-transporting ATPase ABCA1, sequence (P41233 whole entry): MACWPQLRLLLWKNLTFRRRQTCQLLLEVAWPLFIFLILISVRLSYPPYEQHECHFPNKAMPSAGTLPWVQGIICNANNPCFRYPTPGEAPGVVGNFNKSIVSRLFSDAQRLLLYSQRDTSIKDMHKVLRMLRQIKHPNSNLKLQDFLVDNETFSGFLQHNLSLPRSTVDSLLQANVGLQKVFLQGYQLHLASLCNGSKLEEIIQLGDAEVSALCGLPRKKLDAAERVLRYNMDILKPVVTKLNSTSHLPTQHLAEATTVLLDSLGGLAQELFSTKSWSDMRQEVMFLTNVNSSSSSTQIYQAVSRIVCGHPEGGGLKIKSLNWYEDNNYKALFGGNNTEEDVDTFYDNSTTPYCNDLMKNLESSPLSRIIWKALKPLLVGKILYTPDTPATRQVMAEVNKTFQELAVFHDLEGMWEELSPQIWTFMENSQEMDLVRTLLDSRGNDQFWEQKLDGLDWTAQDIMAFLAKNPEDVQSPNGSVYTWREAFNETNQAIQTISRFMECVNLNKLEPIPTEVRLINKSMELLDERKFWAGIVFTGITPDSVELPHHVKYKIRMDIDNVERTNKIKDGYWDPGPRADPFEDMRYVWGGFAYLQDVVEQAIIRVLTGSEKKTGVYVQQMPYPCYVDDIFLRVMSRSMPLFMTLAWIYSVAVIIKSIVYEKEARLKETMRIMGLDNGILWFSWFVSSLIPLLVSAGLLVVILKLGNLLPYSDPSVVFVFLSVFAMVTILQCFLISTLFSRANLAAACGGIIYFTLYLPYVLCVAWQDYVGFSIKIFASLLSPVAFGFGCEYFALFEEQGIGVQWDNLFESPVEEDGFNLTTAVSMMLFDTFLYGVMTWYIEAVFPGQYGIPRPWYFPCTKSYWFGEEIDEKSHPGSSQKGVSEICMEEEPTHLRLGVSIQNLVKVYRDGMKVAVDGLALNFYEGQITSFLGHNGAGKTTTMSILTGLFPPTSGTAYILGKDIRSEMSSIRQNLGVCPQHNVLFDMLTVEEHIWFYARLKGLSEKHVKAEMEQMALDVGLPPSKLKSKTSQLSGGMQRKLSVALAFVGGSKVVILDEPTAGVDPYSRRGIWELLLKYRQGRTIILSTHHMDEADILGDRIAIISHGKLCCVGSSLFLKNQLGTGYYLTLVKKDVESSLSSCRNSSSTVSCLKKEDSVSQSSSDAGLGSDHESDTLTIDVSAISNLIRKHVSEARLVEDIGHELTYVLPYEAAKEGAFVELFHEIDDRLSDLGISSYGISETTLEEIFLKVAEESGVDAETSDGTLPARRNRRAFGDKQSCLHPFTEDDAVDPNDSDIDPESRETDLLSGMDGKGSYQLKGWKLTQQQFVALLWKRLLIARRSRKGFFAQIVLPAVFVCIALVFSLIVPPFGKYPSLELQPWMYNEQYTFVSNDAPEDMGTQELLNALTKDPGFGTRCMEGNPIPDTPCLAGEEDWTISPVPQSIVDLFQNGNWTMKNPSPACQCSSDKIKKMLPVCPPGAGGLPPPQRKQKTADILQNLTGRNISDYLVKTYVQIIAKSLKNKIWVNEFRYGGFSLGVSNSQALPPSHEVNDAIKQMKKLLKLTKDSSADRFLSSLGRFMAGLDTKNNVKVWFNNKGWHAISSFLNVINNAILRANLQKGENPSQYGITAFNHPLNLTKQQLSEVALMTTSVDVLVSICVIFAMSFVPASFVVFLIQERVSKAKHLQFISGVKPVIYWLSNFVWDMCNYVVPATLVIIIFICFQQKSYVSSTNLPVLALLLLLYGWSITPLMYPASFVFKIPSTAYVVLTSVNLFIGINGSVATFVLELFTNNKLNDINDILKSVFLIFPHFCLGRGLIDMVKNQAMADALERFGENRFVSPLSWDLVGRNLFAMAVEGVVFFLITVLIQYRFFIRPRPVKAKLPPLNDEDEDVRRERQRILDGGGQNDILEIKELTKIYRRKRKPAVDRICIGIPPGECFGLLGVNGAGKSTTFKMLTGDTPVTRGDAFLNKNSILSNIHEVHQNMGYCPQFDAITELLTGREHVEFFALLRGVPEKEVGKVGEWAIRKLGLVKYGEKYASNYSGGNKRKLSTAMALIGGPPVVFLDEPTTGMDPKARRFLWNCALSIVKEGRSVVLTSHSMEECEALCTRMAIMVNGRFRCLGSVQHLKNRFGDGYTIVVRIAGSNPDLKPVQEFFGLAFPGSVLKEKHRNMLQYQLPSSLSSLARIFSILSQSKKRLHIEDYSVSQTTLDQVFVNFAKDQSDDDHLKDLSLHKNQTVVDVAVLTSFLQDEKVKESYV
# Plasma = test: Induction of pre-beta HDL formation in human plasma after 2 hrs by ELISA; type: functional, cell-free
# In short: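 Increasing peptide concentrations were incubated with normal human plasma at 37 °C for 2 h. Pre-β HDL was quantified by a commercial human pre-β HDL ELISA.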
# [3] = target: Lipoprotein lipase (Bos taurus) (UniProt P11151); test: Inhibition of Lipoprotein lipase in vitro
concentration at 3 h [1] [µM],EC50 [2] [µM],IC50 [3] [µM],Molecule,Activity (Plasma)
0.33,> 100,,Ac-PVLDEFREKLNEELEALKQKLK-NH2,
,,,C=CCCCCC[C@H](NC(=O)[C@H](CCC(=O)O)NC(=O)[C@H](CC(N)=O)NC(=O)[C@H](CC(C)C)NC(=O)[C@H](CCCCN)NC(=O)[C@H](CCC(=O)O)NC(=O)[C@H](CCCNC(=N)N)NC(=O)[C@H](Cc1ccccc1)NC(=O)[C@H](CCC(=O)O)NC(=O)[C@H](CC(=O)O)NC(=O)[C@H](CC(C)C)NC(=O)[C@H](CCCCCC=C)NC(=O)[C@@H]1CCCN1C(C)=O)C(=O)N[C@@H](CC(C)C)C(=O)N[C@@H](CCC(=O)O)C(=O)N[C@@H](C)C(=O)N[C@@H](CC(C)C)C(=O)N[C@@H](CCCCN)C(=O)N[C@@H](CCC(N)=O)C(=O)N[C@@H](CCCCN)C(=O)N[C@@H](CC(C)C)C(=O)N[C@@H](CCCCN)C(N)=O (Ac-P[Ala(5-hexenyl)]LDEFREKLNE[Ala(5-hexenyl)]LEALKQKLK-NH2),inactive
,,,C=CCCCCCC[C@H](NC(=O)[C@H](CCC(=O)O)NC(=O)[C@H](CC(N)=O)NC(=O)[C@H](CC(C)C)NC(=O)[C@H](CCCCN)NC(=O)[C@H](CCC(=O)O)NC(=O)[C@H](CCCNC(=N)N)NC(=O)[C@H](Cc1ccccc1)NC(=O)[C@H](CCC(=O)O)NC(=O)[C@H](CC(=O)O)NC(=O)[C@H](CC(C)C)NC(=O)[C@@H](NC(=O)[C@@H]1CCCN1C(C)=O)C(C)C)C(=O)N[C@@H](CC(C)C)C(=O)N[C@@H](CCC(=O)O)C(=O)N[C@@H](C)C(=O)N[C@@H](CC(C)C)C(=O)N[C@@H](CCCCN)C(=O)N[C@@H](CCC(N)=O)C(=O)N[C@@H](CCCCN)C(=O)N[C@@H](CC(C)C)C(=O)N[C@@H](CCCCN)C(N)=O (Ac-PVLDEFREKLNE[Gly(oct-7-en-1-yl)]LEALKQKLK-NH2),Dose-dependent effect
116,0.8,,C=CCCCCC[C@H](NC(=O)[C@H](CCC(=O)O)NC(=O)[C@H](CC(N)=O)NC(=O)[C@H](CC(C)C)NC(=O)[C@H](CCCCN)NC(=O)[C@H](CCC(=O)O)NC(=O)[C@H](CCCN=C(N)N)NC(=O)[C@@H](CCCCC=C)NC(=O)[C@H](CCC(=O)O)NC(=O)[C@H](CC(=O)O)NC(=O)[C@H](CC(C)C)NC(=O)[C@@H](NC(=O)[C@@H]1CCCN1C(C)=O)C(C)C)C(=O)N[C@@H](CC(C)C)C(=O)N[C@@H](CCC(=O)O)C(=O)N[C@@H](C)C(=O)N[C@@H](CC(C)C)C(=O)N[C@@H](CCCCN)C(=O)N[C@@H](CCC(N)=O)C(=O)N[C@@H](CCCCN)C(=O)N[C@@H](CC(C)C)C(=O)N[C@@H](CCCCN)C(N)=O (Ac-PVLDE[dNle(6-vinyl)]REKLNE[Ala(5-hexenyl)]LEALKQKLK-NH2),
188,0.7,,CCCCCCCC[C@H](NC(=O)[C@H](CCC(=O)O)NC(=O)[C@H](CC(N)=O)NC(=O)[C@H](CC(C)C)NC(=O)[C@H](CCCCN)NC(=O)[C@H](CCC(=O)O)NC(=O)[C@H](CCCN=C(N)N)NC(=O)[C@H](Cc1ccccc1)NC(=O)[C@H](CCC(=O)O)NC(=O)[C@H](CC(=O)O)NC(=O)[C@H](CC(C)C)NC(=O)[C@@H](NC(=O)[C@@H]1CCCN1C(C)=O)C(C)C)C(=O)N[C@@H](CC(C)C)C(=O)N[C@@H](CCC(=O)O)C(=O)N[C@@H](C)C(=O)N[C@@H](CC(C)C)C(=O)N[C@@H](CCCCN)C(=O)N[C@@H](CCC(N)=O)C(=O)N[C@@H](CCCCN)C(=O)N[C@@H](CC(C)C)C(=O)N[C@@H](CCCCN)C(N)=O (Ac-PVLDEFREKLNE[Gly(octyl)]LEALKQKLK-NH2),
,2,24,CC(=O)N[C@H](CC(=O)O)C(=O)N[C@H](Cc1c[nH]c2ccccc12)C(=O)N[C@H](Cc1ccccc1)C(=O)N[C@H](CCCCN)C(=O)N[C@H](C)C(=O)N[C@H](Cc1ccccc1)C(=O)N[C@H](Cc1ccc(O)cc1)C(=O)N[C@H](CC(=O)O)C(=O)N[C@H](CCCCN)C(=O)N[C@@H](C(=O)N[C@H](C)C(=O)N[C@H](CCC(=O)O)C(=O)N[C@H](CCCCN)C(=O)N[C@H](Cc1ccccc1)C(=O)N[C@H](CCCCN)C(=O)N[C@H](CCC(=O)O)C(=O)N[C@H](C)C(=O)N[C@H](Cc1ccccc1)C(N)=O)C(C)C (Ac-[dD][dW][dF][dK][dA][dF][dY][dD][dK][dV][dA][dE][dK][dF][dK][dE][dA][dF]-NH2),

# From ChEMBL document CHEMBL1629456, “ApoA-I mimetic peptides promote pre-β HDL formation in vivo causing remodeling of HDL and triglyceride accumulation at higher dose” (Bioorg Med Chem, 2010)
